The text below walks through data of ChEMBL document CHEMBL1145497, “A novel Giardia lamblia nitroreductase, GlNR1, interacts with nitazoxanide and other thiazolides” (Antimicrob Agents Chemother, 2007).

Assay [1] concerns Giardia duodenalis. In words: Inhibition of Giardia lamblia recombinant nitroreductase 1 (EAA43030.1) expressed in Escherichia coli at 5 uM. The essentials: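 Six-His-tagged recombinant enzyme expressed in E. coli (1 mM IPTG, 3.5 h) and Ni-column purified. Photometric NADH-oxidation assay in 50 mM Tris-Cl pH 7.0 with 25 μM dinitrotoluene substrate, 0.15 mM NADH final, and inhibitors at 5 μM against a DMSO control. After 5 min preincubation, A340 was read over 0–20 min. Activity came from the linear slope as μkat/g protein; triplicate, mean ± SE.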

For assay [2], the system named is Giardia intestinalis. In words: Growth inhibition of Giardia lamblia. The conditions noted are these: Giardia duodenalis. The format is functional, organism-based.
A short description of assay [3]: Inhibition of Giardia lamblia recombinant nitroreductase 1 (EAA43030.1) expressed in Escherichia coli. Further details: species or system Giardia duodenalis. In a few lines: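 His6-tagged recombinant GlNR1 from IPTG-induced E. coli, Ni-column purified. Photometric NADH oxidation assay in 50 mM Tris-Cl pH 7.0 with dinitrotoluene substrate, 0.15 mM NADH final, 5 min preincubation, A340 read over 0–20 min.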

For assay [4], the system named is Giardia intestinalis. Nature of the assay: Reduction of nitroreductase 1 expression level in Giardia lamblia trophozoites at 25 uM after 3 hrs by RT-PCR assay. It is filed as functional, organism-based. The settings on record: Giardia duodenalis. In a few lines:
(§1)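 G. lamblia WB clone C6 trophozoites grown anaerobically in modified TYI-S-33 to near confluence, exposed to compound at 25 μM (DMSO control) for 3 h, then harvested. RNA extracted with DNase I digestion; transcript levels of GlNR1, GlGDH1 and GlACT1 quantified by real-time RT-PCR.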

Assay [5] concerns Giardia intestinalis. In words: Reduction of GDH expression level in Giardia lamblia trophozoites at 25 uM after 3 hrs by RT-PCR assay. The settings on record: Giardia duodenalis. It is filed as functional, organism-based. The essentials:
as §1

Assay [6] relates to Giardia intestinalis. In words: Reduction of ACT1 expression level in Giardia lamblia trophozoites at 25 uM after 3 hrs by RT-PCR assay. The format is functional, organism-based. The conditions noted are these: Giardia duodenalis. The essentials:
as §1

Activity calls are given as the source filed them. No cut-off for these calls is given here. A value given as a limit tells only on which side of the number the result lay.

For the compound `Cc1ncc([N+](=O)[O-])n1CCO`, the result in assay [1] was inactive.

In general, inhibition refers to the percentage by which the read-out fell short of the control. As to `CC(=O)Oc1c(C)cccc1C(=O)Nc1ncc([N+](=O)[O-])s1`, the outcome in assay [2] was Active. Also, in assay [1], the inhibition is more than 75%.

Take `O=C(Nc1ncc([N+](=O)[O-])s1)c1ccccc1O`: the result in assay [2] was Active. For the same compound, the inhibition in assay [1] was more than 75%.

For orientation: Ki means a measure of affinity in units of concentration, obtained from inhibition or displacement. Take `CC(=O)Oc1ccccc1C(=O)Nc1ncc([N+](=O)[O-])s1` [NITAZOXANIDE]: the result in assay [2], in assay [4], in assay [5] and in assay [6] was Active. In assay [3], the Ki turned out to be 300 nM. Further, the inhibition in assay [1] was more than 75%.

Consider `COc1cccc(C(=O)Nc2ncc([N+](=O)[O-])s2)c1O`, for which, in assay [2], the outcome was Active. The inhibition in assay [1] was more than 75%.
